Experiment [1] is described as follows: SK-BR-3 cell growth inhibitors, pilot screen, 24 h, human (AID 572;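 active = viability at or below 10% of carrier control in both of two separate runs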;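 note: compound exposure lasted between 18 and 24 h rather than exactly 24 h; 100% = carrier-treated control wells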). The following applies: SK-BR-3 viability, CellTiter-Glo luminescence, at 10 µM, stronger effect = lower value. Background: ATP-based viability assays read luminescence as a measure of living cells.
The nature of experiment [2]: HUVEC growth inhibition – cell-based, human, primary screen (AID 575;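 active = viability at or below 30% in both replicate assays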;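 note: 100% = median of untreated cell wells with 0.1% DMSO on each plate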). The settings on record: HUVEC proliferation, CellTiter-Glo luminescence, 72 h; at 10 µM; stronger effect = lower value. Summed up:
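material = primary HUVEC, no more than 12 passages | input = 1250 cells per well | controls = vehicle and MePR control wells | measured by = CTG luminescence | times = 72 h compound incubation | format = collagen-coated 384-well format | read-out = % viability vs DMSO wells | doses = single 10 µM dose, 0.1% DMSO, from 5x medium stock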

Experiment [3] can be described thus: growth inhibitors of H69AR lung tumor, primary screen, human, duplicate replicates (AID 580;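 active = viability at or under a set limit in both replicates, limit being median viability minus 3 SD, cut at about 48% in these data, passing the limit was not always enough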;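 note: 100% = mean luminescence of untreated wells and 0% = no signal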). The following applies: H69AR lung tumor cells viability, ATP luminescence, 72 h; at 10 µM; stronger effect = lower value.
Experiment [4] in a line: reversal of MRP1-mediated doxorubicin resistance, pilot screen, H69AR cells, doxorubicin co-treatment (AID 601;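 active = viability loss from added drug above about 55%, and viability with drug at most 40%, in both replicates, limit read from the data, passing the limit was not always enough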). The following applies: CellTiter-Glo, 72 h, at 10 µM; for differential viability (reversal): stronger effect = higher value.
A short description of experiment [5]: 384-well plate pilot, post-Golgi transport modulator project, inhibition of yeast transport mutant growth (AID 636; in the data active = inhibition above about 31%). The settings on record: absorbance 615 nm, about 18 h, stronger effect = higher value.
Experiment [6] in a line: growth suppression of yeast trafficking mutant, preliminary HTS, modulators of trafficking downstream of Golgi apparatus project, 1536-format plate, OD 615 nm (AID 637). The following applies: yeast transport mutant growth, absorbance 615 nm, 18 h; stronger effect = higher value.
[7] abbreviates: H69AR cells + 2 uM doxorubicin, measured here: viability with 2 uM doxorubicin, stronger effect = lower value.
Where [8] appears, read: H69AR cells, compound alone cytotoxicity.

Broadly, the viability is a read-out of living cells in per cent, often relative to untreated cells. As usually defined, the inhibition is the drop in the measured response relative to a control, in per cent.

Calls of active or inactive are those of the source. Cut-off read from the data, not from the text of the source, unless noted: active = inhibition above about 30%; inactive = the rest.

With `COC(=O)C1=C(C)Nc2ncnn2C1c1ccco1` (centres undefined), the viability in experiment [1] is 80% (inactive); in experiment [2] it was 91.8% (inactive); in experiment [3], 85.9% (inactive); in experiment [4] (setting [7]), 81.2%; in experiment [4] (setting [8]) it was 85.9%. Also, the differential viability (reversal) in experiment [4] (H69AR cells + 2 uM doxorubicin) is 4.73% (inactive). The inhibition is -8.49% (inactive) in experiment [5] and 4.91% (inactive) in experiment [6].

In the case of `CCOC(=O)C1=C[C@]2(CC)CCCN3CCc4c(n1c1ccccc41)[C@@H]32`, the viability was 70% (inactive) in experiment [1]; 49.9% (inactive) in experiment [2]; 80.1% (inactive) in experiment [3]; 63.7% in experiment [4] (setting [7]); 80.1% in experiment [4] (setting [8]). For the same compound, in experiment [4] (H69AR cells + 2 uM doxorubicin), the differential viability (reversal) was 16.4% (inactive). The inhibition in experiment [5] was -0.26% (inactive); in experiment [6], -1.67% (inactive).

Consider `Cn1c(CN2CCCCC2)nc2cc(NC(=O)c3ccccc3)ccc21`, for which the viability in experiment [1] was 54% (inactive); in experiment [2], 102% (inactive); in experiment [3], 88.5% (inactive); in experiment [4] (setting [7]) it was 94.2%; in experiment [4] (setting [8]) it was 88.5%. Further, the differential viability (reversal) in experiment [4] (H69AR cells + 2 uM doxorubicin) was -5.74% (inactive). The inhibition in experiment [5] is -7.53% (inactive); in experiment [6], -3.09% (inactive).

For the compound `COCCn1nnnc1C(c1cc2ccc(OC)cc2[nH]c1=O)N1CCc2ccccc2C1` (centres undefined), the viability in experiment [1] is 89% (inactive); in experiment [2], 90.4% (inactive); in experiment [3] it was 85.6% (inactive); in experiment [4] (setting [7]) it was 98.9%; in experiment [4] (setting [8]) it was 85.6%. Moreover, in experiment [4] (H69AR cells + 2 uM doxorubicin), the differential viability (reversal) is -13.3% (inactive). Besides, the figures for the inhibition in experiment [5] and in experiment [6] were -1.64% (inactive) and 4.52% (inactive), respectively.

On to `Cc1nnc(SCCCn2c(N3CCCCC3)nc3c2c(=O)[nH]c(=O)n3C)s1`, for which the viability was 104% (inactive) in experiment [1]; 92% (inactive) in experiment [2]; 97.4% (inactive) in experiment [3]; 87.1% in experiment [4] (setting [7]); 97.4% in experiment [4] (setting [8]). Further, the differential viability (reversal) in experiment [4] (H69AR cells + 2 uM doxorubicin) was 10.2% (inactive). In addition, the inhibition was -6.03% (inactive) in experiment [5] and 4% (inactive) in experiment [6].

Take `O=C(O)C1CCCCC1C(=O)Nc1ccccn1` (centres undefined): the viability in experiment [1] is 115% (inactive); in experiment [2], 93.9% (inactive); in experiment [3], 108% (inactive); in experiment [4] (setting [7]), 99.4%; in experiment [4] (setting [8]), 108%. For the same compound, the differential viability (reversal) in experiment [4] (H69AR cells + 2 uM doxorubicin) was 8.84% (inactive). Also, the inhibition in experiment [5] was -4.52% (inactive); in experiment [6] it was -4.73% (inactive).

For `Cc1cnc(NC(=O)CSc2nnc(-c3ccccc3)n2Cc2ccccc2)s1`, the viability in experiment [1] is 99% (inactive); in experiment [2], 82.5% (inactive); in experiment [3], 90.2% (inactive); in experiment [4] (setting [7]), 85.8%; in experiment [4] (setting [8]), 90.2%. Also, in experiment [4] (H69AR cells + 2 uM doxorubicin), the differential viability (reversal) was 4.35% (inactive). Further, the inhibition in experiment [5] is 0.55% (inactive); in experiment [6], 13.3% (inactive).

On to `Nc1nnc(SCc2cc3c(cc2Cl)OCO3)s1`, for which the viability is 118% (inactive) in experiment [1]; 94.4% (inactive) in experiment [2]; 99.7% (inactive) in experiment [3]; 85.2% in experiment [4] (setting [7]); 99.7% in experiment [4] (setting [8]). In addition, the differential viability (reversal) in experiment [4] (H69AR cells + 2 uM doxorubicin) was 14.4% (inactive). The inhibition in experiment [5] was -2.47% (inactive); in experiment [6] it was -1.13% (inactive).

As for `COc1ccc(-c2noc(CCCOc3ccccc3)n2)cc1OC`, the viability in experiment [1] was 78% (inactive); in experiment [2], 103% (inactive); in experiment [3] it was 93.7% (inactive); in experiment [4] (setting [7]) it was 101%; in experiment [4] (setting [8]), 93.7%. In addition, in experiment [4] (H69AR cells + 2 uM doxorubicin), the differential viability (reversal) was -7.4% (inactive). Also, the inhibition in experiment [5] is -1.92% (inactive); in experiment [6], 4.91% (inactive).

In the case of `CCc1ccc(Nc2cc(=O)n(C3CCCCC3)c(=O)[nH]2)cc1`, the viability was 136% (inactive) in experiment [1]; 44% (inactive) in experiment [2]; 18.3% (active) in experiment [3]; 50.4% in experiment [4] (setting [7]); 18.3% in experiment [4] (setting [8]). The differential viability (reversal) in experiment [4] (H69AR cells + 2 uM doxorubicin) was -32.1% (inactive). For the same compound, the results for the inhibition in experiment [5] and in experiment [6] were -3.65% (inactive) and -13% (inactive), respectively.

As to `COC(=O)C1=C(C)NC(C)=C(C(=O)OC)C1C(=O)OC1CCCCC1=O` (centres undefined), the viability was 89% (inactive) in experiment [1]; 105% (inactive) in experiment [2]; 97.3% (inactive) in experiment [3]; 94% in experiment [4] (setting [7]); 97.3% in experiment [4] (setting [8]). Besides, in experiment [4] (H69AR cells + 2 uM doxorubicin), the differential viability (reversal) was 3.25% (inactive). The inhibition in experiment [5] was -4.46% (inactive); in experiment [6], -0.49% (inactive).

Take `c1ccc(-c2cc(N3CCCCC3)ncn2)cc1`: the viability in experiment [1] was 105% (inactive); in experiment [2], 101% (inactive); in experiment [3], 99.7% (inactive); in experiment [4] (setting [7]), 90.6%; in experiment [4] (setting [8]), 99.7%. The differential viability (reversal) in experiment [4] (H69AR cells + 2 uM doxorubicin) is 9.16% (inactive). Besides, the inhibition in experiment [5] is -7.26% (inactive); in experiment [6] it was -0.32% (inactive).

On to `CCOCCCNC(=O)C1CC(=O)N(C2CCCC2)C1` (centres undefined), for which the viability in experiment [1] is 98% (inactive); in experiment [2], 97.7% (inactive); in experiment [3], 94.6% (inactive); in experiment [4] (setting [7]), 90.5%; in experiment [4] (setting [8]) it was 94.6%. Besides, the differential viability (reversal) in experiment [4] (H69AR cells + 2 uM doxorubicin) is 4.13% (inactive). Besides, the figures for the inhibition in experiment [5] and in experiment [6] were -0.91% (inactive) and 1.15% (inactive), respectively.

On to `CC(CN1c2ccccc2Sc2ccccc21)N(C)C` (centres undefined), for which the viability in experiment [1] is 88% (inactive); in experiment [2], 62.9% (inactive); in experiment [3], 92.2% (inactive); in experiment [4] (setting [7]), 87.7%; in experiment [4] (setting [8]), 92.2%. Also, the differential viability (reversal) in experiment [4] (H69AR cells + 2 uM doxorubicin) was 4.55% (inactive). Moreover, the inhibition in experiment [5] is -2.73% (inactive); in experiment [6], -1.67% (inactive).

With `CC(C)(C)NCC(O)COc1cccc2c1C[C@H](O)[C@H](O)C2` (some centres undefined), the viability in experiment [1] was 82% (inactive); in experiment [2], 85.3% (inactive); in experiment [3] it was 97.1% (inactive); in experiment [4] (setting [7]), 92.8%; in experiment [4] (setting [8]), 97.1%. Further, in experiment [4] (H69AR cells + 2 uM doxorubicin), the differential viability (reversal) is 4.26% (inactive). The inhibition in experiment [5] is 2.86% (inactive); in experiment [6], 1.83% (inactive).

Consider `Cc1ccc2nc(/C(C#N)=N/O)[nH]c2c1`, for which the viability in experiment [1] was 115% (inactive); in experiment [2], 84.9% (inactive); in experiment [3], 78.2% (inactive); in experiment [4] (setting [7]) it was 80.3%; in experiment [4] (setting [8]), 78.2%. Further, the differential viability (reversal) in experiment [4] (H69AR cells + 2 uM doxorubicin) was -2.1% (inactive). Also, the figures for the inhibition in experiment [5] and in experiment [6] were -4.53% (inactive) and 0% (inactive), respectively.

On to `CCCC1c2ccc(C)n2CCN1C(=O)Nc1ccccc1Cl` (centres undefined), for which the viability in experiment [1] is 92% (inactive); in experiment [2], 92.2% (inactive); in experiment [3], 93.5% (inactive); in experiment [4] (setting [7]), 86.6%; in experiment [4] (setting [8]), 93.5%. Further, the differential viability (reversal) in experiment [4] (H69AR cells + 2 uM doxorubicin) was 6.95% (inactive). The inhibition in experiment [5] was 2.73% (inactive); in experiment [6], 8.2% (inactive).

`Nn1c(SCC(=O)Nc2ccc(S(=O)(=O)N3CCCC3)cc2)nnc1C(F)(F)F`: the viability in experiment [1] was 110% (inactive); in experiment [2] it was 89.7% (inactive); in experiment [3], 90.8% (inactive); in experiment [4] (setting [7]) it was 97.6%; in experiment [4] (setting [8]) it was 90.8%. Also, the differential viability (reversal) in experiment [4] (H69AR cells + 2 uM doxorubicin) was -6.72% (inactive). Also, the figures for the inhibition in experiment [5] and in experiment [6] were 0% (inactive) and 3.11% (inactive), respectively.

Source of the values: PubChem BioAssay.
